Rows were chosen to be rich in hits. Some 4.3% of all compounds tested hit in one or more screens of this group.
GalR3 antagonist – human GalR3 antagonism; O60755; HEK293 GalR3-CNG cAMP membrane potential fluorescence; galR3 body fused to GalR1 C-terminus; inhibition, % at 3 µM; actives 0.44% (n = 360,000); AID 651719;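 active = inhibition above the screen-wide average plus 3 SD, cut at about 13% in these data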;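 note: forskolin and galanin both at EC90 stimulate the cells; cAMP rise reported by CNG channel membrane potential dye signal; 0% = forskolin plus galanin with DMSO and 100% = forskolin alone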
Target sequence (O60755 1-299 limits assumed): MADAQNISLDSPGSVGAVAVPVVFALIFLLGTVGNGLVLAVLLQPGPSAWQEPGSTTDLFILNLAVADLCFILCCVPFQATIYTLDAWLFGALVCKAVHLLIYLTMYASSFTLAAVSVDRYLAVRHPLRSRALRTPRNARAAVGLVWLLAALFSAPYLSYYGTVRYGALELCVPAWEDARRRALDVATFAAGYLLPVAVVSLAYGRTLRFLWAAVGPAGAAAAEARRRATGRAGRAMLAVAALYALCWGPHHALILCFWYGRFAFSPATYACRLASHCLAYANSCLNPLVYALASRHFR
TAAR1 agonist – agonists of human TAAR1; CHO RD-HGA16 TAAR1, Fluo-8 calcium fluorescence; vehicle wells 0%, saturating PEA agonist 100%; activation, % at 3 µM; actives 0.99% (n = 360,000); AID 624467; Q96RJ0;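 active = activation above the mean activation of all test compounds in the run plus 3 SD, cut at about 38% in these data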
Target sequence (Q96RJ0 whole entry, looked up): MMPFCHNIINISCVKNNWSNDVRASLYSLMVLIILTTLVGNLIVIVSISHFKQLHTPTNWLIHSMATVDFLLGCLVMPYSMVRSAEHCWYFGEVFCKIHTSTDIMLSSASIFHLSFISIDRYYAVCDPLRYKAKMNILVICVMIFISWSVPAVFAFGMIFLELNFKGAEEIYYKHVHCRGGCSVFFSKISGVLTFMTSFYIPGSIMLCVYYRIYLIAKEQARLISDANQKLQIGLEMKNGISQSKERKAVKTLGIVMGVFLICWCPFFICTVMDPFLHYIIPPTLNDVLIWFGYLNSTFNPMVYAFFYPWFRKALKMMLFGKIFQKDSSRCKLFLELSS
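System: CHO RD-HGA16 cells carrying human TAAR1 plus Gα16; Incubation: 17-24 h seeding, 75 min 37 °C dye, 30 min RT; Measured by: Fluo-8 fluorescence, 5 s baseline then 140 s kinetic read; Control set: DMSO and PEA EC100; Replication: single well for each compound.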
OX1R antag-1 – blocks the human orexin 1 receptor | OX1R-expressing cells, FRET antagonist read-out | inhibition, % at 6.6 µM | actives 1.8% (n = 330,000); in the data active = inhibition mostly above about 38%, no sharp cut-off; inactive = mostly below about 40%;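 note: 0% = agonist challenge alone and 100% = reference antagonist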
TAAR1 antagonist – human TAAR1 antagonism | Q96RJ0 | CHO RD-HGA16 TAAR1, Fluo-8 calcium fluorescence, antagonist | inhibition, % at 3 µM | actives 1.5% (n = 360,000) | AID 624466;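 active = inhibition above a per-plate cutoff, the mean inhibition of test compounds on that plate plus 3 SD, cut at about 49% in these data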;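 note: 0% = DMSO plus EC80 beta-PEA response and 100% = DMSO alone without agonist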
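Material: CHO RD-HGA16 cells bearing hTAAR1; compound dosing: one-point dosing, 3 µM nominal final; schedule: dye loading 75 min at 37 °C, then 30 min room temperature; measured by: calcium fluorescence with Fluo-8; control set: vehicle and agonist controls; replication: n of 1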
CHO parental Ca – counter-screen: ATP calcium response change in parental CHO cells. parental CHO-K1, ATP-induced calcium, Fluo-8 fluorescence. inhibition, % at 5.6 µM. actives 0.63% (n = 330,000);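 active = inhibition above that plate's mean sample inhibition plus 3 SD, cut at about 26% in these data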;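 note: 0% = ATP-challenged DMSO wells and 100% = DMSO wells without ATP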
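material = parental CHO cells | also added = ATP as calcium-mobilizing challenge | dosing = single point at 5.6 µM | detection = intracellular calcium via Fluo-8 no-wash fluorescent dye | read-out = % inhibition | benchmarks = low control ATP plus DMSO, high control DMSO only | repeats = one well per compound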
OX1R antag-2 – blocks the human orexin 1 receptor. O43613. CHO/OX1R cells, Fluo-8 calcium fluorescence, orexin A. inhibition, % at 5 µM. actives 0.43% (n = 330,000). AID 434989;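 active = inhibition above its plate's threshold, mean inhibition of all tested compounds on the plate plus 3 SD, cut at about 37% in these data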;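 note: 0% = orexin A challenge wells and 100% = SB-334867-A antagonist wells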
TAAR1 ag confirm – confirmation of human TAAR1 agonists | actives 82% (n = 2,400) | shares compounds with TAAR1 agonist | CHO RD-HGA16 TAAR1, Fluo-8 calcium fluorescence; scaled: DMSO 0%, maximal phenethylamine 100% | activation, % at 3 µM;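 active = activation above a cutoff set at the run's mean compound activation plus 3 SD, cut at about 39% in these data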
Ga16 nonsel ag – nonselective agonism, TAAR1 counter-screen. shares compounds with TAAR1 agonist. CHO-Ga16 parental, Fluo-8 calcium fluorescence; normalized to maximal ATP response, DMSO zero. activation, % at 3 µM. actives 50% (n = 2,400). AID 651787;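 active = activation above the run cutoff, the mean activation over all tested wells plus 3 SD, cut at about 12% in these data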;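 note: 0% = DMSO wells and 100% = maximal ATP response on the peak over basal ratio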
TAAR1 desensitize – counter-screen for human TAAR1 agonists: agonists that desensitize TAAR1. shares compounds with TAAR1 agonist. CHO RD-HGA16 hTAAR1, Fluo-8 calcium, beta-PEA response inhibition. inhibition, % at 3 µM. actives 46% (n = 2,400). AID 651951;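 active = inhibition above the run cutoff, the mean inhibition of all test compounds plus 3 SD, cut at about 49% in these data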;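 note: beta-PEA stimulus applied at its EC80; loss of beta-PEA calcium signal after compound pretreatment read as receptor desensitization; 0% = DMSO with beta-PEA at EC80 and 100% = DMSO alone without agonist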
Ga16 antag count – counter-screen for TAAR1 agonists: nonselective Ga16 antagonists. inhibition, % at 3 µM. shares compounds with TAAR1 agonist. AID 651952. CHO-Ga16 ATP-induced calcium, Fluo-8 fluorescence. actives 39% (n = 2,400);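 active = inhibition above the plate's mean compound inhibition plus 3 SD, computed per plate, cut at about 22% in these data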;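 note: 0% = EC80 ATP with DMSO and 100% = DMSO wells without ATP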
An asterisk follows results filed as active; ! = not confirmed by another sample.

Cc1cccc(N(CC(=O)NCc2ccc3c(c2)OCO3)C(=O)CCC(=O)Nc2ccccn2)c1 was read as GalR3 antagonist 3, TAAR1 agonist 6, OX1R antag-1 16, TAAR1 antagonist 13, CHO parental Ca -18 and OX1R antag-2 -26.
`Cc1cc(NC(=O)CN2C(=O)NC(C)(c3ccc(OC(F)F)cc3)C2=O)no1` (configuration not stated) gave GalR3 antagonist 1, TAAR1 agonist 83*, OX1R antag-1 -3, TAAR1 antagonist 40, CHO parental Ca -7, OX1R antag-2 0, TAAR1 ag confirm -4, Ga16 nonsel ag -2, TAAR1 desensitize -8 and Ga16 antag count -1.
For Cn1c(SCCCC(=O)c2ccc(F)cc2)nnc1-c1ccncc1 the results were GalR3 antagonist -3, TAAR1 agonist 5, OX1R antag-1 16, TAAR1 antagonist -3, CHO parental Ca -8 and OX1R antag-2 -9.
For CNC[C@H](CC1CCCCC1)NC[C@H](Cc1ccccc1)NCCC12CC3CC(CC(C3)C1)C2 the results were GalR3 antagonist -3, TAAR1 agonist 56*, OX1R antag-1 12, TAAR1 antagonist 37, CHO parental Ca 20, OX1R antag-2 25, TAAR1 ag confirm 94*, Ga16 nonsel ag 81*, TAAR1 desensitize 81* and Ga16 antag count 89*.
CCOc1ccc(NC(=O)CN(C)C(=O)CSCc2ccc(C)cc2)cc1OCC was read as GalR3 antagonist -4, TAAR1 agonist 8, OX1R antag-1 23, TAAR1 antagonist 32, CHO parental Ca -18 and OX1R antag-2 -27.
`O=C(Nc1ccccc1F)c1ccc(CNS(=O)(=O)c2cccc(C(F)(F)F)c2)cc1` gave GalR3 antagonist 1, TAAR1 agonist 46*, OX1R antag-1 6, TAAR1 antagonist 40, CHO parental Ca 69*, OX1R antag-2 -14, TAAR1 ag confirm 29, Ga16 nonsel ag 16*, TAAR1 desensitize 26 and Ga16 antag count 18.
Screening COc1ccc(F)cc1S(=O)(=O)NCC(c1ccco1)N1CCc2ccccc2C1 (configuration not stated) returned GalR3 antagonist -3, TAAR1 agonist 25, OX1R antag-1 35, TAAR1 antagonist -12, CHO parental Ca -23 and OX1R antag-2 -16.
`COc1ccc(CNC(=O)COC(=O)c2c(NC(C)=O)sc(C)c2C)cc1OC` gave GalR3 antagonist -7, TAAR1 agonist -1 and TAAR1 antagonist -13.
NC[C@@H]1O[C@H](C23CC4CC(CC(C4)C2)C3)Cc2c1ccc(O)c2O was read as TAAR1 agonist 68*, OX1R antag-1 13, TAAR1 antagonist 71*, CHO parental Ca 17, OX1R antag-2 12, TAAR1 ag confirm 109*, Ga16 nonsel ag 13*, TAAR1 desensitize 88* and Ga16 antag count 29*.
For C[C@H]1[C@H](c2ccccc2)Oc2cccc(NCCc3ccccc3)c2S(=O)(=O)N1Cc1cccc(Cl)c1 the results were GalR3 antagonist -6, TAAR1 agonist 40*, TAAR1 antagonist 1, TAAR1 ag confirm 62*, Ga16 nonsel ag 9, TAAR1 desensitize 17 and Ga16 antag count 12.
`COc1ccc(-c2cc(-c3cccnc3)c(C#N)c(N)n2)cc1` gave GalR3 antagonist -4, TAAR1 agonist 46*, OX1R antag-1 5, TAAR1 antagonist 37, CHO parental Ca -11, OX1R antag-2 -15, TAAR1 ag confirm 29, Ga16 nonsel ag 10, TAAR1 desensitize 38 and Ga16 antag count 22*.
Screening COc1ccc(CN2C(=O)C(CC(=O)NCCc3ccccn3)CC(C(=O)N(C)C)=C2C)cc1 (configuration not stated) returned GalR3 antagonist -4, TAAR1 agonist 46*, TAAR1 antagonist -6, TAAR1 ag confirm 62*, Ga16 nonsel ag -1, TAAR1 desensitize 12 and Ga16 antag count 4.
For Cc1cccc(NC(=O)CNC(=O)[C@H]2O[C@@H](n3cnc4c(N)ncnc43)[C@H](O)[C@@H]2O)c1C the results were GalR3 antagonist -5, TAAR1 agonist 1 and TAAR1 antagonist -4.
Screening CCOC(=O)[C@]12CCC=C1N(Cc1ccc3c(c1)OCO3)C(=O)[C@H](CC(=O)N1CCCC1)C2 returned GalR3 antagonist -5, TAAR1 agonist 1 and TAAR1 antagonist -9.
O=C(Nc1ccccn1)c1cc2ccccc2o1 was read as GalR3 antagonist -2, TAAR1 agonist 5, OX1R antag-1 7, TAAR1 antagonist 5, CHO parental Ca -13 and OX1R antag-2 -9.
`Cc1cc(O)c(C(=O)/C=C/c2cccc([N+](=O)[O-])c2)c(=O)o1` gave GalR3 antagonist -1, TAAR1 agonist -1, OX1R antag-1 5, TAAR1 antagonist -4, CHO parental Ca -10 and OX1R antag-2 -20.
Screening O=C(NNC(=S)NC(=O)c1sc2ccccc2c1Cl)c1ccc(Cl)cc1 returned GalR3 antagonist -11, TAAR1 agonist 91*, OX1R antag-1 3, TAAR1 antagonist 50*, CHO parental Ca -3, OX1R antag-2 1, TAAR1 ag confirm 163*, Ga16 nonsel ag 141*, TAAR1 desensitize 106* and Ga16 antag count 103*.
CCN1C(=O)C(CC(=O)Nc2ccc(OC)cc2)N(CCc2ccccc2)C1=S (configuration not stated) was read as GalR3 antagonist -5, TAAR1 agonist 9, OX1R antag-1 11, TAAR1 antagonist 43, CHO parental Ca -12 and OX1R antag-2 -14.
CCN(CC)CCNC(=O)c1ccc(Cl)c(S(=O)(=O)Nc2ccc(Cl)cc2)c1 was read as GalR3 antagonist -6, TAAR1 agonist 70*!, OX1R antag-1 7, TAAR1 antagonist 39, CHO parental Ca -25, OX1R antag-2 -25, TAAR1 ag confirm 4, Ga16 nonsel ag 1, TAAR1 desensitize 9 and Ga16 antag count 4.
Screening Cc1ccc(C2(C)NC(=O)N(CC(=O)N3CCN(S(=O)(=O)c4ccc(Cl)s4)CC3)C2=O)cc1 (configuration not stated) returned GalR3 antagonist -4, TAAR1 agonist 5, OX1R antag-1 2, TAAR1 antagonist 18, CHO parental Ca -10 and OX1R antag-2 -15.

Bioassay records (PubChem BioAssay)
